The record followed here is the array DNA melting data of Ke et al. (doi:10.1101/2024.01.08.574731).

Series [1] is described as follows: folding enthalpy; higher = less favourable; fluorescence melt of hairpins on a sequencing array, two-state fit. The following applies: sodium 0.088 M. A digest of the protocol: (§1)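 Hairpins were imaged by Cy3 fluorescence on a sequenced MiSeq flow cell with annealed Cy3 and quencher oligos, in 50 mM Na-HEPES pH 8.0, 25 mM NaCl, in 2.5 °C steps up to 60 °C. Bootstrapped two-state fits of normalised signals gave melting temperature and folding enthalpy. Four replicates were combined by inverse variance, and fitted temperatures were raised by 9.35 °C to match UV melts.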

Series [2] is described as follows: melting temperature; fluorescence melt of hairpins on a sequencing array, two-state fit, raised by 9.35 °C to match UV melts. To be noted: sodium 0.088 M. The gist of the method:
as §1

Consider GATCACGAAAGTGGCATC ((((((....)))..))), for which the folding enthalpy in series [1] was -12.3 kcal/mol. In addition, the Tm in series [2] was found to be 30.3 °C.
For GGGATCGAAAGATTCCC ((((((....))).))), in that order: -25 kcal/mol and 51 °C.
Take GATCTACCCTTAGATC ((((((....)))))): the folding enthalpy in series [1] was -35.6 kcal/mol. Also, in series [2], the Tm stood at 41.8 °C.
The matching figures for GGATACGGAAACGCATCC ((((.((....)).)))): -29.1 kcal/mol and 45.5 °C.
For GATCATACTTATGATC ((((((....)))))), in that order: -37 kcal/mol and 48.5 °C.
For GCCGAGGGAAACCCCGAC (.((.((....)).)).), in that order: -13.8 kcal/mol and 31 °C.
Take GATCTGGAGACAGATC ((((((....)))))): in series [1], the folding enthalpy is -33.9 kcal/mol. Besides, the Tm in series [2] came to 52 °C.
Turning to GATCGATACCTCGATC ((((((....)))))), in series [1], the folding enthalpy was -35.1 kcal/mol. Also, the Tm in series [2] came to 53.1 °C.
The matching figures for GATCTTTCTGAAGATC ((((((....)))))): -36 kcal/mol and 45.2 °C.
The matching figures for GACCCACGAAAGTGTGTC (((.(((....))).))): -27.4 kcal/mol and 48.9 °C.
For GGGCACGAAAGTGCGCCC ((((((....)))..))), in that order: -11.8 kcal/mol and 54.9 °C.
In the case of GTTTCAGGAAACTGAAAC (((((((....))))))), the folding enthalpy in series [1] is -45 kcal/mol. For the same sequence, in series [2], the Tm came out at 55.3 °C.
With GCCGCCGAAAGGCATGGC ((((((....)))..))), the folding enthalpy in series [1] is -19.9 kcal/mol. Further, in series [2], the Tm came to 63 °C.
For the sequence GGCTGGGGAAACCCGGTC (.(.(((....))).).), the folding enthalpy in series [1] was -28.5 kcal/mol. In addition, the Tm in series [2] amounted to 46.1 °C.
For GGAATCGAAAGATGTCC ((((((....))).))), the folding enthalpy in series [1] was -15.6 kcal/mol. Besides, in series [2], the Tm was 32.5 °C.
For GAGGGAGGAAACCCCCTC (((((.(....).))))), in that order: -28.5 kcal/mol and 46.3 °C.
For GCCTAGCGAAAGCTTTGC ((..(((....)))..)), in that order: -12 kcal/mol and 33.4 °C.
For GCTGACGGAAACGCCAAC (.((.((....)).)).), in that order: -14.1 kcal/mol and 25.9 °C.
On to GTCTTACCGAAAGGTGAC (((..(((....)))))), for which the folding enthalpy in series [1] was -13.9 kcal/mol. The Tm in series [2] was 35.7 °C.
For GATCGTATAAACGATC ((((((....)))))), in that order: -31.9 kcal/mol and 54.7 °C.
For GCTGCTGGAAACGGTAGC (((.(.(....).).))), in that order: -31.3 kcal/mol and 41.3 °C.
As to GATCGTCACCACGATC ((((((....)))))), the folding enthalpy in series [1] is -40.9 kcal/mol. The Tm in series [2] turned out to be 54 °C.
As for GGGTACACGAAAGTGCCC (((..(((....)))))), the folding enthalpy in series [1] is -21.2 kcal/mol. Also, the Tm in series [2] came to 48 °C.
Regarding GGATAGGGAAACCTATTC (.(((((....))))).), the folding enthalpy in series [1] was -29.4 kcal/mol. Further, in series [2], the Tm was 34.9 °C.
The matching figures for GATCGTCCATACGATC ((((((....)))))): -41.8 kcal/mol and 54.8 °C.
For GATCCCCGACGGGATC ((((((....)))))), in that order: -27.3 kcal/mol and 56.8 °C.
On to CGCACGGAAACGTACGCG ((((((....)))..))), for which the folding enthalpy in series [1] was -22.1 kcal/mol. In addition, the Tm in series [2] is 46.1 °C.
The matching figures for GACTGTGGAAACACGGTC (((.(((....))).))): -40.6 kcal/mol and 52.2 °C.
The matching figures for GATCGACGAAAGTCTATC (((.(((....))).))): -26.8 kcal/mol and 37.1 °C.
For GATCCGCAGTCGGATC ((((((....)))))), in that order: -35 kcal/mol and 55.9 °C.
Turning to GATCAGCAGACTGATC ((((((....)))))), in series [1], the folding enthalpy was -42.5 kcal/mol. The Tm in series [2] came to 50.3 °C.
For GCCTGTGGAAACACGGGC (((.(((....))).))), in that order: -41 kcal/mol and 61.9 °C.
Regarding GGTTGGAAACAACC (((((....))))), in series [1], the folding enthalpy was -29.6 kcal/mol. Also, the Tm in series [2] is 54.9 °C.
The matching figures for GGGTACGAAAGTATCCC ((((((....))).))): -37.3 kcal/mol and 51.8 °C.
Take GAACTGACGAAAGTCTTC (((..(((....)))))): the folding enthalpy in series [1] is -8.83 kcal/mol. The Tm in series [2] was 23.7 °C.
As for GACTCCGAAAGGAATGTC ((((((....)))..))), in series [1], the folding enthalpy is -17.7 kcal/mol. Also, the Tm in series [2] was found to be 38.6 °C.
The matching figures for ATTCGGAAACGAAT (((((....))))): -18.4 kcal/mol and 44.8 °C.
For GCGTACGAAAGTAACGC ((((((....))).))), in that order: -40.2 kcal/mol and 59.4 °C.
On to GATGGTGGAAACGCCATC (((((.(....).))))), for which the folding enthalpy in series [1] is -44.2 kcal/mol. Besides, the Tm in series [2] is 53.4 °C.
Consider ATTGTGAAAACAAT (((((....))))), for which the folding enthalpy in series [1] was -14.9 kcal/mol. The Tm in series [2] is 39 °C.
GGCGTGCGAAAGCAGCC (((.(((....)))))): in series [1], the folding enthalpy was -26.9 kcal/mol. Moreover, the Tm in series [2] is 67.8 °C.
The matching figures for GCAACGCGAAAGCTTAGC ((.(.((....)).).)): -7.66 kcal/mol and 28.5 °C.
For GTTGTAGGAAACTACAAC (((((((....))))))), in that order: -40.5 kcal/mol and 56.1 °C.
For GAGGACGAAAGTCGACTC ((((((....)))..))), in that order: -14.9 kcal/mol and 40.6 °C.
On to GATCACCCGGTGATC ((((((...)))))), for which the folding enthalpy in series [1] is -44.2 kcal/mol. Besides, in series [2], the Tm turned out to be 56.3 °C.
In the case of GCGCAGCGAAAGCTCTGC ((..(((....)))..)), the folding enthalpy in series [1] is -7.6 kcal/mol. The Tm in series [2] is 38.5 °C.
The matching figures for GCGCTAGGAAACTGGTGC ((.(.((....)).).)): -28.9 kcal/mol and 44.3 °C.
The matching figures for GTGGATCCGAAAGGACAC (((..(((....)))))): -23.3 kcal/mol and 39.4 °C.
Regarding GCGTTTGAACGC ((((....)))), in series [1], the folding enthalpy was -20.3 kcal/mol. For the same sequence, the Tm in series [2] worked out at 56.7 °C.
For GCTCGGCGAAAGCGTAGC (((..((....))..))), in that order: -12.9 kcal/mol and 39.3 °C.
The matching figures for GTTACTGGAAACAGTAGC (.(((((....))))).): -24.2 kcal/mol and 40.3 °C.
For GATTCAGAAATGAATC ((((((....)))))), in that order: -25.8 kcal/mol and 46.7 °C.
Turning to GCGGCGCCCCGC ((((....)))), the folding enthalpy in series [1] is -16.4 kcal/mol. In series [2], the Tm is 52.7 °C.
The matching figures for ACTCGGAAACGAGT (((((....))))): -20.8 kcal/mol and 52.3 °C.
The matching figures for GCGGCCCCCGC ((((...)))): -20.4 kcal/mol and 56.6 °C.
The matching figures for GATCTGTGTCCAGATC ((((((....)))))): -31.8 kcal/mol and 49.2 °C.
On to GGCGACGAAAGTCATGCC ((((((....)))..))), for which, in series [1], the folding enthalpy was -27.2 kcal/mol. In addition, in series [2], the Tm turned out to be 52.5 °C.
For GATCTTGAAAAGATC ((((((...)))))), in that order: -33.5 kcal/mol and 54.8 °C.
The matching figures for GCTCTCGAAAGAGAGAGC ((((((....)))..))): -19.5 kcal/mol and 57.2 °C.
As for CGAGTTCGGAAACGATCG (((..(((....)))))), in series [1], the folding enthalpy is -10.2 kcal/mol. The Tm in series [2] came to 30.8 °C.
GTAAAGCGAAAGCTCTAC (((.(((....))).))): the folding enthalpy in series [1] is -14.5 kcal/mol. Besides, in series [2], the Tm was found to be 35 °C.
The matching figures for GCATCCGAAAGGAATGC ((((((....))).))): -32.3 kcal/mol and 55.4 °C.
For GGGGGCGAAAGCCATCCC ((((((....)))..))), in that order: -13.5 kcal/mol and 51.5 °C.
As for GATCACGGCTGTGATC ((((((....)))))), the folding enthalpy in series [1] was -44.5 kcal/mol. Besides, the Tm in series [2] was found to be 62.3 °C.
GTGGGCGAAAGCCAGCAC ((((((....)))..))): the folding enthalpy in series [1] was -12.8 kcal/mol. Besides, the Tm in series [2] amounted to 46.5 °C.
The matching figures for GCATTGCGAAAGCACGGC ((..(((....)))..)): -16.6 kcal/mol and 40 °C.
For GGCCATCGAAAGATCGCC (((.(((....))).))), in that order: -33.6 kcal/mol and 46.8 °C.
For GAGCCCGAAAGGGACCTC ((((((....)))..))), in that order: -15.6 kcal/mol and 45 °C.
Take GGAACCGGAAACGGTTTC (.(((((....))))).): the folding enthalpy in series [1] is -21.3 kcal/mol. Further, the Tm in series [2] stood at 54.5 °C.
The matching figures for GCGCTGCGAAAGCGTCGC (((..((....))..))): -25.4 kcal/mol and 59.7 °C.
For GATCGGTTTACCGATC ((((((....)))))), in that order: -37.4 kcal/mol and 68.6 °C.
For GGTCGGGGAAACCCGGCC ((.((((....)))).)), in that order: -42.7 kcal/mol and 66.2 °C.
Take GCGTATAACGC ((((...)))): the folding enthalpy in series [1] is -21 kcal/mol. Also, the Tm in series [2] was 56.4 °C.
For GTGAAGCGAAAGCTCAC (((.(((....)))))), in that order: -26.2 kcal/mol and 56 °C.
